Test system: Trypanosoma cruzi
Test: Inhibitory concentration against Trypanosoma cruzi (epimastigotes)
Type: functional, organism-based
Summary of the method: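 T. cruzi epimastigotes (Y strain) grown at 28 °C in brain-heart infusion (37 g/L) medium with hemin chlorohydrate (20 mg/L) and 10% newborn calf serum. Initial inoculum 2-3 × 10^6 cells/mL, counted in a Neubauer chamber. Each drug tested at four concentrations with a drug-free control per group. Growth read as absorbance at 600 nm against medium blank. Percent inhibition taken from the start-to-end absorbance change relative to control.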

IC50 [µM]	Structure (SMILES)
218	COc1ccc(OCCOC2CCCCO2)cc1 (stereo not given)
78	CC(C)=CCC/C(C)=C/CC/C(C)=C/COC1CCCCO1 (stereo not given)
138	c1ccc(Oc2ccc(OCCOC3CCCCO3)cc2)cc1 (stereo not given)
233	CCNC(=O)OCC(O)COc1ccc(Oc2ccccc2)cc1 (stereo not given)
> 240	C=COC(=O)OC(C)COc1ccc(Oc2ccccc2)cc1 (stereo not given)
260	C=COC(=O)OCCCOc1ccc(Oc2ccccc2)cc1
> 500	OC(c1ccccc1)c1ccc(OCCOC2CCCCO2)cc1 (stereo not given)
210	CCSC(=O)OC/C=C(\C)CC/C=C(\C)CCC1OC1(C)C (stereo not given)
> 500	COc1ccc(OCCO)cc1
> 300	CCNC(=O)OCCOc1ccc(OC)cc1
129	C=CCOc1ccc(C(=O)c2ccccc2)cc1
> 300	CCNC(=O)OCCOc1ccc(C(=O)c2ccccc2)cc1
147	CCNC(=O)OC/C=C(\C)CC/C=C(\C)CCC=C(C)C
270	OCC(O)COc1ccc(Oc2ccccc2)cc1 (stereo not given)
> 300	COc1ccc(OCCCOC2CCCCO2)cc1 (stereo not given)
176	CCNC(=O)OC/C=C(\C)CCC=C(C)C
> 400	O=C(c1ccccc1)c1ccc(OCCO)cc1
> 500	C=COC(=O)OC/C=C(\C)CC/C=C(\C)CCC=C(C)C
142	OC(COc1ccc(Oc2ccccc2)cc1)COC1CCCCO1 (stereo not given)
68	CC(C)=CCC/C(C)=C/COC1CCCCO1 (stereo not given)
268	O=C(c1ccccc1)c1ccc(OCCOC2CCCCO2)cc1 (stereo not given)
> 350	CCNC(=O)OC(C)COc1ccc(OC)cc1 (stereo not given)
> 500	COc1ccc(OCC(C)O)cc1 (stereo not given)
> 350	CCNC(=O)OCCCOc1ccc(OC)cc1
209	C=CCOc1ccc(OC)cc1 [1-allyloxy-4-methoxybenzene]
